Screening data from PubChem BioAssay.
Hits are enriched below; roughly 3.8% of the tested compounds scored in any of these assays.
Measles CPE = protection of cells from measles virus; protection (pct of control), % at 4 µM; Measles virus-infected cells, CPE protection, absorbance; AID 841; 140,000 compounds, 1.5% hits; in the data active = protection mostly above about 24%, no sharp cut-off; inactive = mostly below about 26%
RAM network inh = yeast RAM network inhibition | inhibition, % at 50 µM | S. cerevisiae dse1pr::URA3 reporter, 5-FOA growth OD615, 2 d; analog-sensitive cbk1-as2 kinase mutant strain | 190,000 compounds, 1.8% hits | AID 868;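 active = inhibition above a set limit, 3 SD over mean compound inhibition, cut at about 8.4% in these data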;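 note: 0% = DMSO-only wells with no growth and 100% = 10 µM 1-NA-PP1 full growth; inhibition rescues growth on 5-FOA so higher OD means more RAM inhibition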
Yeast lifespan up = yeast lifespan extension | S. cerevisiae growth with nicotinamide, OD615; deaD strain in restrictive glucose medium | inhibition of the nicotinamide effect, % at 10 µM | 130,000 compounds, 0.68% hits;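 active = inhibition above a set limit, placed 3 SD over the median of all compounds, cut at about 26% in these data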;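 note: 0% = nicotinamide-treated wells and 100% = cells grown without nicotinamide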
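System: DeaD-strain S. cerevisiae / Buffer or medium: CSMM-D, restrictive glucose (dextrose) synthetic minimal medium / Probe or stimulus: nicotinamide, 1.5 mM, co-present with compound / Compound: one concentration, 10 µM, DMSO 0.25% / Incubation: 48 h compound exposure at 30 °C, humidified / Technique: optical density (absorbance) at 615 nm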
Yeast growth inh = chemicals that inhibit yeast BB579 growth in restrictive medium (lifespan-shortening candidates); inhibition, % at 10 µM; 140,000 compounds, 0.51% hits; S. cerevisiae BB579 growth, OD615, 48 h;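 active = inhibition above a set limit, 3 SD over the mean compound inhibition, cut at about 44% in these data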
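test system = yeast BB579 (DeaD) | buffer or medium = restrictive CSMM-D medium | doses = single compound dose of 10 µM, 0.25% DMSO final | times = 4 h preincubation and 48 h exposure at 30 °C | technique = culture absorbance at 615 nm | benchmarks = amphotericin B 10 µg/mL, positive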
Numbers without * were called inactive; / = no result given.

SMILES	Measles CPE	RAM network inh	Yeast lifespan up	Yeast growth inh
C(=N\c1ncnc2sccc12)/NOCc1ccccc1	3	-1	-3	70*
CCCC(NC(=S)NCC1CCCO1)C12CC3CC(CC(C3)C1)C2 (stereo not drawn)	/	1	/	/
Cc1ccc2nc(Cl)c(/C=N/NC(=O)[C@H]3C[C@@H]3c3ccccc3)cc2c1	10	3	-5	-6
Cc1ccc(C2CC(c3ccc(Cl)cc3)=NNC2=O)cc1 (stereo not drawn)	49*	-2	-1	-53
Nc1ccc(-n2nnnc2CN2CCOCC2)cc1	43*	0	5	-49
O=C(/C=C/NNC(=O)c1cccc(Br)c1)c1cccc(Br)c1	4	2	28*	-109
O=C(N[C@@H](Cc1ccccc1)C(=O)OCC(=O)N1CCOCC1)c1cccs1	/	1	/	/
CSC1=NC(C(Cl)(Cl)Cl)N=C(c2ccccc2)N1 (stereo not drawn)	/	1	/	/
CCCc1cc(=O)[nH]c(Nc2ccc3c(c2)OCCO3)n1	/	1	/	/
O=C(CN1C(=O)COc2ccccc21)NCCCN1CCc2ccccc2C1	27*	3	-14	-37
Cc1nn(-c2ccccc2)c(Cl)c1/C=C1\SC(=S)N(C)C1=O	10	8.4*	-3	-21
COCCCC1CCN(Cc2cn[nH]c2-c2cc(OC)c(OC)c(OC)c2)CC1	/	0	/	/
COc1cc(/C=C2/C(=O)ON=C2c2ccccc2)ccc1O	10	0	12	86*
COC(=O)C1=C(C)N(CCc2ccccc2)C(=O)/C1=C\c1ccco1	16	11*	16	-42
COc1ccc(S(=O)(=O)N2CCN(c3cccc(C)c3C)CC2)cc1	9	8.4*	-9	-37
Cn1cc(CNC(=O)c2cc(-c3ccc(Br)cc3)nc3ccccc23)cn1	/	8.8*	/	/
Cc1c(C(=O)NNc2cc(=O)n(C)c(=O)n2C)cccc1[N+](=O)[O-]	/	0	/	/
CCC(CC(C)(C)O)C(=O)NNC(=S)Nc1ccccc1 (stereo not drawn)	/	-2	/	/
CC(=O)Nc1sc(N)nc1-c1ccccc1	35*	3	-3	-45
COc1ccc(C(=O)N/C(=C\c2cn(S(=O)(=O)N(C)C)c3ccccc23)C(=O)NC(C)C)cc1	/	9.3*	/	/
CN1c2ccccc2C(O)=C(C(=S)Nc2ccc(F)c(Cl)c2)S1(=O)=O	41*	6	-12	-37
COc1cccc(C2CC(c3cccs3)=NN2C(=O)CSc2nc3c(cnn3-c3ccc(F)cc3)c(=O)[nH]2)c1OC (stereo not drawn)	1	11*	6	-29
Cc1c(C(=O)NN)nc2ccccn12	14	0	0	-30
O=C(NCC1CCCN(Cc2ccc3nonc3c2)C1)c1ccc(F)cc1 (stereo not drawn)	/	1	/	/
O=C(CN1C(=O)COc2ccccc21)NCCCN1CCN(Cc2ccccc2)CC1	7	1	6	-49
SMILES	Measles CPE	RAM network inh	Yeast lifespan up	Yeast growth inh
CC(NC(=O)/C(=C/c1ccc(OC(F)F)cc1)c1ccccc1)c1ccccc1 (stereo not drawn)	9	9.6*	17	-15
OC(Cn1cncn1)(c1ccccc1)c1ccccc1	30	1	-18	92*
COc1cc(CCN2C(=O)N[C@@H](CCc3ccccc3)C(C(C)=O)=C2C)cc(OC)c1OC	29*	0	0	-2
Cc1nn(C2CCS(=O)(=O)C2)c(Cl)c1/C=C/C(=O)OCC(=O)c1cc(C)n(-c2ccc(F)cc2)c1C (stereo not drawn)	46*	5	2	4
O=C(NCCc1ccc(Cl)cc1)c1cccs1	/	2	/	/
O=C(CSc1nnc(Cc2cc(=O)[nH]c(=O)[nH]2)n1-c1ccc(Cl)cc1)N1CCc2ccccc21	/	6	/	/
CCOc1ccccc1OCCOc1ccccc1OC(C)C	8	18*	-8	12
Cc1c(C(=O)Nc2ccc(OCc3ccccc3)cc2)cccc1[N+](=O)[O-]	4	5	-11	-55
C=CCSC(=C(C#N)C#N)c1cc2c([nH]1)CCCC2	1	11*	-8	61*
COc1cccc(-c2ccc(-c3noc(-c4cccs4)n3)c(OC)n2)c1	16	6	4	-31
Cc1ccc(S(=O)(=O)c2cc3ccccc3oc2=Nc2ccc3c(c2)OCO3)cc1	25*	0	-15	-35
Cc1ccc(Cn2ncc3c(N4CCOCC4)ncnc32)cc1	3	1	-6	-14
c1ccc(-c2nc(NCc3ccco3)c3oc4ccccc4c3n2)cc1	0	11*	-8	-51
O=C1c2cccc3cccc(c23)C(=O)N1CCN1CCN(CC(O)COc2ccc3ccccc3c2)CC1 (stereo not drawn)	57*	8	0	-43
CCN1/C(=C2\C(=O)N(C)C(=S)N2C)C=Cc2cc(C)ccc21	21	1	10	-11
COC(=O)c1c(NC(=S)Nc2ccc(CC(=O)O)cc2)sc(C)c1C	2	10*	4	-15
Cn1c(SCC(=O)N2CCCC2=O)nc2ccccc21	/	-1	/	/
Cc1ccc(NC(=O)/C(C#N)=C/c2ccc(C)s2)c(C)c1	14	4	-3	-25
COc1ccc(C)cc1S(=O)(=O)N(CC(=O)Nc1cccc([N+](=O)[O-])c1)c1ccc(C)c(C)c1	50*	3	8	-37
Cc1ccc(/C=N/NC(=O)c2ccc(C(=O)N/N=C/c3ccc(C)s3)o2)s1	5	10*	2	-73
COc1ccc(-n2c(SCC(=O)Nc3ncc(Cl)cc3Cl)nc3ccccc32)cc1	/	4	/	/
Cc1ccc(NC(=O)Cn2nnc(-c3ccccc3NC(=O)c3cccs3)n2)cc1	6	8.4*	-1	-51
NS(=O)(=O)c1ccc(O)c(NC(=O)c2ccc([N+](=O)[O-])cc2)c1	/	2	/	/
O=C(Nc1cccc(C(=O)O)c1)/C(=C\c1ccc2c(c1)OCO2)NC(=O)c1ccc(Br)cc1	/	4	/	/
O=C(NCc1ccc(F)cc1)c1ccccc1OCc1ccccc1	7	10*	-4	0
SMILES	Measles CPE	RAM network inh	Yeast lifespan up	Yeast growth inh
COc1cccc(C2=NOC(C(=O)NCc3ccccc3)C2)c1 (stereo not drawn)	23*	1	-20	-5
O=C(CSc1nnc(Cc2cc(=O)[nH]c(=O)[nH]2)n1-c1ccccc1)N1CCCc2ccccc21	5	8.6*	-3	-20
O=C(CCSCCc1ccccn1)Nc1c(F)c(F)c(F)c(F)c1F	3	2	27*	-27
COc1cc(OC)cc(-c2nnc(SCc3c(F)cccc3Cl)o2)c1	3	8.9*	1	-53
Cc1nc2ccccc2n1-c1ccccc1	5	1	54*	-25
Cc1nc2ccc(NC(=S)NCc3ccccc3)cc2nc1C	/	1	/	/
Cc1ccc(CNC(=O)/C(C#N)=C/c2ccc(C)s2)cc1	20*	3	-21	-5
S=C(NCCc1ccccc1)N/N=C/c1ccccc1Cl	11	1	-2	-26
Cc1ccc(-c2nnc(-n3ncc(C#N)c3N)c3ccccc23)cc1C	30	4	10	-19
Cc1cc2sc(C(=O)O)c(C)c2s1	7	1	/	58*
C=CCn1c(SCC(=O)c2ccc(OC)cc2)nnc1-c1cc2cccc(OC)c2o1	18	11*	-9	-35
